According to ChEMBL document CHEMBL1147936, “Regulatory molecules for the 5-HT3 receptor ion channel gating system” (Bioorg Med Chem, 2007):
Active and inactive are the calls of the source. No cut-off for these calls is given here.

Key:
[1] = target: T1, 5-hydroxytryptamine receptor 3A (Cavia porcellus) (UniProt O70212); assay: Agonist activity at 5HT3 receptor in Hartley guinea-pig ileum assessed as muscle contraction; type: functional, tissue-based
T1 sequence (whole entry): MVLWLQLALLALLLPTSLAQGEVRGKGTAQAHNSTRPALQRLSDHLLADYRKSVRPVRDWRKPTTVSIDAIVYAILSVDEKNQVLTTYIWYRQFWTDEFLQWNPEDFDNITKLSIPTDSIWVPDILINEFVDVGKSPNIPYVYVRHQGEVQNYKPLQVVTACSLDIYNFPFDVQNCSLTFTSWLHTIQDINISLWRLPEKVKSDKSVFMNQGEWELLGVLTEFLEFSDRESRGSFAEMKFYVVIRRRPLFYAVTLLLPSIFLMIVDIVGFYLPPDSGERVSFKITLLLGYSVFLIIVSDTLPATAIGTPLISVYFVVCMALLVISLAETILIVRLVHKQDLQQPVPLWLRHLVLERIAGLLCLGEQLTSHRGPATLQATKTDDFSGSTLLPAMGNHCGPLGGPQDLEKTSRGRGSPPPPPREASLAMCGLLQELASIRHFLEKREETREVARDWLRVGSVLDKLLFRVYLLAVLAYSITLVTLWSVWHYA
Outline: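 Compounds added to the bath and contractions recorded isometrically. pD2 = negative log molar concentration giving 50% of maximum contraction, from individual concentration–response curves.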

[2] = target: T1, 5-hydroxytryptamine receptor 3A (Cavia porcellus); assay: Intrinsic activity at 5HT3 receptor in Hartley guinea-pig ileum assessed as muscle contraction relative to 5-hydroxytryptamine; type: tissue-based
[3] = target: T1, 5-hydroxytryptamine receptor 3A (Cavia porcellus); assay: Antagonist activity at 5HT3 receptor in Hartley guinea-pig ileum assessed as effect on 5-hydroxytryptamine-induced muscle contraction; type: functional, tissue-based; set-up: concentration or dose not given beside the values
Outline: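 Contractions to 5-HT recorded isometrically with and without compound present. Vehicle-treated preparation served as time-matched control. Antagonism expressed as the ratio of 5-HT contractile response in presence versus absence of compound.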

[4] = target: T1, 5-hydroxytryptamine receptor 3A (Cavia porcellus); assay: Intrinsic activity at 5HT3 receptor in Hartley guinea-pig ileum assessed as muscle contraction at 0.1 mM relative to 5-hydroxytryptamine; type: tissue-based

SMILES | pD2 [1] | Intrinsic activity [2] | Activity [3] [%] | Activity [4]
Cc1ccc2oc(N3CCN(C)CC3)nc2c1 | 6 | 0.72 | 87 | 
CN1CCN(c2nc3cc(C(C)(C)C)ccc3o2)CC1 | < 4 |  | 47 | inactive
CN1CCN(c2nc3cc(Br)ccc3o2)CC1 | 6.21 | 0.48 | 89 | 
NCCc1c[nH]c2ccc(O)cc12 | 5.34 | 1 |  | 
CCc1cccc2nc(N3CCN(C)CC3)oc12 | 5.48 | 0.15 | 90 | 
CN1CCN(c2nc3cc([N+](=O)[O-])ccc3o2)CC1 | 6.1 | 0.52 | 79 | 
CC(C)c1cccc2nc(N3CCN(C)CC3)oc12 | < 4 |  | 81 | inactive
CN1CCN(c2nc3cc(N)ccc3o2)CC1 | 4.97 | 0.76 | 73 | 
CC(=O)c1ccc2oc(N3CCN(C)CC3)nc2c1 | < 4 |  | 22 | inactive
COc1ccc2oc(N3CCN(C)CC3)nc2c1 | 4.78 | 0.78 | 74 | 
CCc1ccc2oc(N3CCN(C)CC3)nc2c1 | < 4 |  | 63 | inactive
CN1CCN(c2nc3ccccc3o2)CC1 | 5.01 | 0.62 | 82 | 
CN1CCN(c2nc3cccc(Cl)c3o2)CC1 | 5.5 | 0.24 | 90 | 
CCc1cc(Cl)cc2nc(N3CCN(C)CC3)oc12 | 6.82 | 0.17 | 100 | 
Cc1cc(Cl)cc2nc(N3CCN(C)CC3)oc12 | 6.7 | 0.24 | 94 | 
CCOC(=O)c1ccc2oc(N3CCN(C)CC3)nc2c1 | < 4 |  | 28 | inactive
CCc1cc(C)cc2nc(N3CCN(C)CC3)oc12 | 6.46 | 0.26 | 99 | 
Cc1cc(C)c2oc(N3CCN(C)CC3)nc2c1 | 6.32 | 0.62 | 94 | 
COc1cc(Cl)cc2nc(N3CCN(C)CC3)oc12 | 6.16 | 0.62 | 92 | 
COc1cccc2nc(N3CCN(C)CC3)oc12 | < 4 |  | 57 | inactive
CN1CCN(c2nc3cc(F)ccc3o2)CC1 | 5.57 | 0.64 | 91 | 
CN1CCN(c2nc3cc(Cl)cc(Cl)c3o2)CC1 | 6.51 | 0.14 | 90 | 
CN1CCN(c2nc3cc(Cl)ccc3o2)CC1 | 6.07 | 0.5 | 92 | 
COc1cc(C)cc2nc(N3CCN(C)CC3)oc12 | 6.13 | 0.56 | 91 | 
CN1C2CCCC1CC(NC(=O)c1nn(C)c3ccccc13)C2 (stereo not drawn) | < 4 |  | 100 | inactive
Cc1cccc2nc(N3CCN(C)CC3)oc12 | 5.48 | 0.58 | 89 | 
Cc1cc(Cl)c2oc(N3CCN(C)CC3)nc2c1 | 6.22 | 0.26 | 96 | 
CN1CCN(c2nc3cc(C(F)(F)F)ccc3o2)CC1 | < 4 |  | 36 | inactive
